Experimental data as given in ChEMBL document CHEMBL1132719, “cycloSal-Pronucleotides of 2'-fluoro-ara- and 2'-fluoro-ribo-2',3'- dideoxyadenosine as a strategy to bypass a metabolic blockade” (J Med Chem, 1999).

How the values were obtained:
[1] = Partition coefficient (logP); format: physicochemical; details: octanol/water
How it was run: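 Compound dissolved in 1-octanol, then an equal volume of water added. Phases were vortexed 10 min and separated by centrifugation. Each phase was analysed by RP-HPLC (UV 260 nm). P was calculated from the peak areas of the aqueous and organic phases.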

[2] = Hydrolysis half life in phosphate buffer.; format: ADME
How it was run: (§1)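 Triester at 0.71 mM final in 25 mM Sørensen phosphate buffer, pH 7.3, 37 °C, with AZT as internal standard. Aliquots were frozen in liquid air, then analysed by RP-HPLC (UV 260 nm). k was taken from the slope of the log degradation curve of the starting triester and t1/2 derived from k. Values are the mean of duplicates, in hours.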

C3H/3T3 [3] = experiment: (§2) Minimal cytotoxic concentration required to cause morphological alteration of C3H/3T3 fibroblast culture cells; format: functional; details: Mus musculus
How it was run: (§3)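 C3H/3T3 cells seeded at 20 000 cells/mL and grown 24 h, then infected with 80 focus-forming units of MSV for 120 min. Medium was replaced with fresh medium containing the test compound. Transformation was examined microscopically after 6 days. EC50 is the concentration giving 50% inhibition of transformation. MCC is the minimum concentration causing microscopically visible morphological alteration of the cultures.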

C3H/3T3 [4] = experiment: (§4) Effect of compound against Moloney murine sarcoma virus (MSV)-induced transformation of C3H/3T3 embryo murine fibroblasts; format: functional, cell-based; details: Mus musculus; how it was run: as §3
CCRF-CEM [5] = experiment: Antiviral activity evaluated as the ability to inhibit the replication of HIV-1 in human T-lymphocytic cells (CEM); format: functional, cell-based
How it was run: (§5)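 CEM cells at 4 × 10^5 cells/mL infected with HIV-1 (HTLV-IIIB) or HIV-2 (ROD) at ~100 CCID50 per mL. Virus stocks came from infected MT-4 supernatants. Infected cells were mixed with serial compound dilutions. Giant cell formation was scored microscopically after 4–5 days. EC50 is the 50% effective concentration.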

CCRF-CEM [6] = experiment: Antiviral activity evaluated as the ability to inhibit the replication of HIV-2 in human T-lymphocytic cells (CEM); format: functional, cell-based; how it was run: as §5
[7] = Selectivity index by CC50 of CEM cells/EC50 of CEM cells against HIV-1; format: functional, CCRF-CEM
CCRF-CEM [8] = experiment: Cytotoxic concentration in Wild Type CEM cells; format: functional; details: Homo sapiens
C3H/3T3 [9] = experiment: as §2; format: functional; details: Mus musculus; remark: listed apart in the source
C3H/3T3 [10] = experiment: as §4; format: functional, cell-based; details: Mus musculus; remark: listed apart in the source
How it was run: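 C3H/3T3 murine embryo fibroblasts seeded at 20 000 cells/mL, incubated 24 h, then infected for 120 min with 80 focus-forming units of Moloney murine sarcoma virus. Medium then replaced with fresh medium containing serial compound concentrations. Cell transformation scored microscopically after 6 days; EC50 taken as the concentration giving 50% inhibition of virus-induced transformation.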

[11] = Hydrolysis half life in phosphate buffer; format: ADME; how it was run: as §1

| Compound | logP [1] | half-life [2] [min] | MCC (C3H/3T3 [3]) [µM] | EC50 (C3H/3T3 [4]) [µM] | EC50 (CCRF-CEM [5]) [µM] | EC50 (CCRF-CEM [6]) [µM] | SI [7] | CC50 (CCRF-CEM [8]) [µM] | MCC (C3H/3T3 [9]) [µM] | EC50 (C3H/3T3 [10]) [µM] | half-life [11] [min] |
| --- | --- | --- | --- | --- | --- | --- | --- | --- | --- | --- | --- |
| Cc1cccc2c1OP(=O)(OC[C@@H]1C[C@@H](F)[C@H](n3cnc4c(N)ncnc43)O1)OC2 (stereo not given in full) | 0.93 | 1400 | > 50 | 2.83 | 11.7 | 12.5 | 10 | 118 |  |  |  |
| Nc1ncnc2c1ncn2[C@H]1CC[C@@H](CO)O1 |  |  |  |  | 4.33 | 4.55 | >57 | > 250 | > 50 | 39.1 |  |
| Nc1ncnc2c1ncn2C1OC(COP2(=O)OCc3ccccc3O2)C[C@@H]1F (stereo not given in full) | 0.95 |  | > 50 | 1.7 | 4.53 | 1.85 | 74 | 137 |  |  | 534 |
| Cc1cccc2c1OP(=O)(OCC1C[C@H](F)C(n3cnc4c(O)ncnc43)O1)OC2 (stereo not given in full) | 0.51 | 1330 | > 50 | > 50 | 3.57 | 3.57 | 26 | > 250 |  |  |  |
| Nc1ncnc2c1ncn2C1OC(COP2(=O)OCc3ccccc3O2)C[C@H]1F (stereo not given in full) | 0.72 | 504 | > 50 | 4.7 | 19 | 13 | >19 | > 250 |  |  |  |
| COc1ccc2c(c1)COP(=O)(OCC1C[C@@H](F)C(n3cnc4c(N)ncnc43)O1)O2 (stereo not given in full) | 0.71 | 738 |  |  | 20 | 25 | >12 | > 250 |  |  |  |
| OCC1C[C@@H](F)C(n2cnc3c(O)ncnc32)O1 (stereo not given in full) | -0.96 |  | > 50 | > 50 | > 250 | > 250 |  | > 250 |  |  |  |
| Cc1cccc2c1OP(=O)(OCC1C[C@@H](F)C(n3cnc4c(O)ncnc43)O1)OC2 (stereo not given in full) | 0.24 | 1360 | > 50 | > 50 | 75 | 31.7 | >8 | > 250 |  |  |  |
| OCC1C[C@H](F)C(n2cnc3c(O)ncnc32)O1 (stereo not given in full) | -1.19 |  | > 50 | > 50 | 41.7 | 30 | >8 | > 250 |  |  |  |
| COc1ccc2c(c1)COP(=O)(OCC1C[C@H](F)C(n3cnc4c(N)ncnc43)O1)O2 (stereo not given in full) | 1.04 | 780 |  |  | 1.5 | 5.67 |  | 121 |  |  |  |
| Cc1cccc2c1OP(=O)(OC[C@@H]1C[C@H](F)C(n3cnc4c(N)ncnc43)O1)OC2 (single isomer, unassigned) | 1.29 | 1300 |  |  | 3.67 | 3.3 | 44 | 146 |  |  |  |
| Nc1ncnc2c1ncn2[C@@H]1OC(CO)C[C@H]1F (single isomer, unassigned) | -0.2 |  |  |  | > 250 | > 250 |  | > 250 | > 50 | > 50 |  |
| Nc1ncnc2c1ncn2[C@@H]1O[C@H](CO)C[C@@H]1F [LODENOSINE] | -0.16 |  |  |  | 36.7 | 40 | >6.8 | > 250 | > 50 | > 50 |  |
| Cc1cn([C@H]2C=C[C@@H](CO)O2)c(=O)[nH]c1=O [STAVUDINE] |  |  |  |  |  |  |  | 56 |  |  |  |
